Reference: ChEMBL document CHEMBL4819066, “Repurposing primaquine as a polyamine conjugate to become an antibiotic adjuvant” (Bioorg Med Chem, 2021)

Experiments:
Escherichia coli [1] = test: Antibacterial activity against Escherichia coli ATCC 25922 assessed as reduction in microbial growth after 18 hrs by resazurin dye based assay; type: functional
Summary of the method: (§1)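 Bacteria grown overnight at 37 °C in LB, NB or MHB, diluted 40-fold into MHB and grown 1.5-2 h to mid-log phase. Inoculum 5 × 10^5 CFU/mL (final), 2-fold serial dilutions, final range 0.008-32 µg/mL, in duplicate. […] Colistin as positive control, Z'-factor >0.4 for plate QC.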

Pseudomonas aeruginosa [2] = test: Potentiation of doxycycline-induced antibacterial activity against Pseudomonas aeruginosa ATCC 27853 assessed as complete reduction in visible microbial growth after 18 hrs in presence of 4.5 uM doxycycline by two fold serial dilution method; type: functional
Summary of the method: (§2)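 Adjuvant test by broth dilution: inoculum 5 × 10^5 CFU in 200 µL MHB. Two-fold serial dilutions of each derivative were given with doxycycline fixed at 2 µg/mL. After 18 h at 37 °C, the value recorded was the lowest adjuvant concentration giving complete absence of visible growth. Three independent repeats.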

L6 = test: Cytotoxicity against rat L6 cells assessed as reduction in cell viability at 0.123 to 90 ug/ml measured after 72 hrs by Alamar blue based inverted microscopy analysis; conditions: l6, 72 h, dose 0.123-90 µg/ml
Summary of the method: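 Rat skeletal myoblast L6 cells, 4 × 10^4 per well, in RPMI 1640 with L-glutamine and 10% FBS. Seven 3-fold dilutions were tested, 90 to 0.123 µg/mL, for 72 h. Alamar Blue added for 2 h, and fluorescence read at ex 536/em 588 nm. Podophyllotoxin served as reference drug.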

[3] = Hemolytic activity in rat RBC incubated for 1 hr by Neubauer haemocytometric analysis; type: ADME, cell-based, Erythrocyte; conditions: red blood cells (erythrocytes)
Candida albicans = test: Antifungal activity against Candida albicans ATCC 90028 assessed as reduction in microbial growth after 36 hrs by absorbance at OD530; conditions: ATCC 90028, 36 h
Staphylococcus aureus = test: Antibacterial activity against methicillin-resistant Staphylococcus aureus ATCC 43300 assessed as reduction in microbial growth after 18 hrs by resazurin dye based assay; type: functional
Summary of the method: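 Overnight culture at 37 °C, diluted 40-fold in MHB and grown 1.5-2 h to mid-log. Inoculum 5 × 10^5 CFU/mL. Two-fold serial dilutions, final 0.008-32 µg/mL, in duplicate. […] Vancomycin served as the Gram-positive standard.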

Pseudomonas aeruginosa [4] = test: Antibacterial activity against Pseudomonas aeruginosa ATCC 27853 assessed as reduction in microbial growth after 18 hrs by resazurin dye based assay; type: functional; summary of the method: as §1
Acinetobacter baumannii [5] = test: Antibacterial activity against Acinetobacter baumannii ATCC 19606 assessed as reduction in microbial growth after 18 hrs by resazurin dye based assay; type: functional; conditions: ATCC 19606 = CIP 70.34 = JCM 6841; summary of the method: as §1
Cryptococcus neoformans = test: Antifungal activity against Cryptococcus neoformans ATCC 208821 assessed as reduction in microbial growth after 36 hrs by resazurin dye based assay; type: functional
Summary of the method: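 Yeast grown 3 days on YPD agar at 30 °C and diluted in YNB broth to 2.5 × 10^3 CFU/mL. Compounds at 0.008-32 µg/mL final, 2-fold dilutions, in duplicate. After 36 h at 35 °C without shaking, resazurin added at 0.006% final for a further 3 h; MIC read as absorbance at OD570-600. Fluconazole as positive control.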

HEK293 = test: Cytotoxicity against human HEK293 cells assessed as reduction in cell viability measured after 20 hrs by resazurin based Neubauer haemocytometric analysis; conditions: hek293, 20 h
Summary of the method: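 HEK293 cells plated at 5,000 cells/well in DMEM with 10% FBS onto pre-dispensed compound and incubated 20 h at 37 °C, 5% CO2. Resazurin then added at 100 µM final for 3 h; fluorescence read at ex 560/em 590. Signal normalized to 74 µg/mL tamoxifen (0%) and untreated growth (100%). CC50 obtained from dose-response fit.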

Klebsiella pneumoniae [6] = test: Antibacterial activity against Klebsiella pneumoniae ATCC 700603 assessed as reduction in microbial growth after 18 hrs by resazurin dye based assay; type: functional; summary of the method: as §1
Escherichia coli [7] = test: Potentiation of doxycycline-induced antibacterial activity against Escherichia coli ATCC 25922 assessed as complete reduction in visible microbial growth after 18 hrs in presence of 4.5 uM doxycycline by two fold serial dilution method; type: functional; summary of the method: as §2
Acinetobacter baumannii [8] = test: Potentiation of doxycycline-induced antibacterial activity against Acinetobacter baumannii AYE assessed as complete reduction in visible microbial growth after 18 hrs in presence of 4.5 uM doxycycline by two fold serial dilution method; type: functional; summary of the method: as §2
Erythrocyte = test: Hemolytic activity in human Erythrocyte incubated for 1 hr by Neubauer haemocytometric analysis; type: ADME, cell-based
Summary of the method: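 Human whole blood washed three times in 0.9% NaCl and resuspended at 0.5 × 10^8 cells/mL (haemocytometer count). Cells added to compound plates, shaken 10 min, then incubated 1 h at 37 °C. After centrifugation at 1,000g for 10 min, supernatant absorbance read at OD405. HC10/HC50 obtained by sigmoidal fit against log concentration.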

Klebsiella pneumoniae [9] = test: Potentiation of doxycycline-induced antibacterial activity against Klebsiella pneumoniae ATCC 700603 assessed as complete reduction in visible microbial growth after 18 hrs in presence of 4.5 uM doxycycline by two fold serial dilution method; type: functional

Structure (SMILES) | MIC (Escherichia coli [1]) [µM] | MIC (Pseudomonas aeruginosa [2]) [µM] | Activity (L6) | HC50 at 1 h [3] [µM] | MIC (Candida albicans) [µM] | MIC (Staphylococcus aureus) [µM] | MIC (Pseudomonas aeruginosa [4]) [µM] | MIC (Acinetobacter baumannii [5]) [µM] | MIC (Cryptococcus neoformans) [µM] | Activity (HEK293) | MIC (Klebsiella pneumoniae [6]) [µM] | MIC (Escherichia coli [7]) [µM] | MIC (Acinetobacter baumannii [8]) [µM] | Activity (Erythrocyte) | MIC (Klebsiella pneumoniae [9]) [µM]
O=C(CCC(=O)Nc1cccc2cccnc12)NCCCNCCCCCCCCCCNCCCNC(=O)CCC(=O)Nc1cccc2cccnc12.O=C(O)C(F)(F)F.O=C(O)C(F)(F)F | > 33.1 | 100 | Non-Toxic | 30.5 | > 33.1 | 33.1 | > 33.1 | > 33.1 | > 33.1 | Non-Toxic | > 33.1 |  |  |  | 
COc1cc(NC(C)CCCNC(=O)CCC(=O)NCCCNCCCCNCCCNC(=O)CCC(=O)NCCCC(C)Nc2cc(OC)cc3cccnc23)c2ncccc2c1.O=C(O)C(F)(F)F.O=C(O)C(F)(F)F (stereo not given) | > 33.4 | 6.25 | Non-Toxic |  | > 33.4 | > 33.4 | > 33.4 | > 33.4 | 33.4 | Non-Toxic | > 33.4 | 50 | > 200 | Non-Toxic | > 200
